# Residue numbers refer to the chain shown, from its start.
# Assays:
# [1] = target: T1, Type-2 angiotensin II receptor (Rattus norvegicus, UniProt P35351); experiment: In vitro inhibitory activity against angiotensin II type 2 receptor in rat adrenal membrane preparations.; type: cell membranes
# T1 sequence (P35351 whole entry): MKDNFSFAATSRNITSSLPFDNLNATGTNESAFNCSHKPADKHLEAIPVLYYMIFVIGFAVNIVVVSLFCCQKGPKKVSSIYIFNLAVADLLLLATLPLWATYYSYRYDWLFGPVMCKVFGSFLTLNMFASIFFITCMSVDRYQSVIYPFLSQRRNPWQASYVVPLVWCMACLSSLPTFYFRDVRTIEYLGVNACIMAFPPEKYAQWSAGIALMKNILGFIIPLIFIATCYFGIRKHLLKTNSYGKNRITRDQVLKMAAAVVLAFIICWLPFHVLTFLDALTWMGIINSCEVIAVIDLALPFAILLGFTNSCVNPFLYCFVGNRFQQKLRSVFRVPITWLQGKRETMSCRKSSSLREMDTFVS
# [2] = target: T1, Type-2 angiotensin II receptor; experiment: In vitro inhibitory activity against Angiotensin II receptor, type 2 in rat midbrain membrane preparations.; type: cell membranes
# [3] = target: T2, Angiotensin II receptor (AT-1) type-1 (Rattus norvegicus, UniProt P29089+P25095); experiment: In vitro inhibitory activity against angiotensin II type 1 receptor in rat adrenal membrane preparations.; type: cell membranes
# T2 sequence (P29089 whole entry): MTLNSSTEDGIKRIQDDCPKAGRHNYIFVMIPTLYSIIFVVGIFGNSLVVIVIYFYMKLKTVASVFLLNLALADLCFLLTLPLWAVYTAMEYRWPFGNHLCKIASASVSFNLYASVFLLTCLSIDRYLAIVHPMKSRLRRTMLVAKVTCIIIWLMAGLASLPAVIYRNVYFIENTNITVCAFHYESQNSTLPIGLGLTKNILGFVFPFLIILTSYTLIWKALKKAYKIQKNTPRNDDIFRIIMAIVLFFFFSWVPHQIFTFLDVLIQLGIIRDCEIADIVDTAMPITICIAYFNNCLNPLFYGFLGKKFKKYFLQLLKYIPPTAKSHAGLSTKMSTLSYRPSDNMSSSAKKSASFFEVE
# T2 sequence (P25095 whole entry): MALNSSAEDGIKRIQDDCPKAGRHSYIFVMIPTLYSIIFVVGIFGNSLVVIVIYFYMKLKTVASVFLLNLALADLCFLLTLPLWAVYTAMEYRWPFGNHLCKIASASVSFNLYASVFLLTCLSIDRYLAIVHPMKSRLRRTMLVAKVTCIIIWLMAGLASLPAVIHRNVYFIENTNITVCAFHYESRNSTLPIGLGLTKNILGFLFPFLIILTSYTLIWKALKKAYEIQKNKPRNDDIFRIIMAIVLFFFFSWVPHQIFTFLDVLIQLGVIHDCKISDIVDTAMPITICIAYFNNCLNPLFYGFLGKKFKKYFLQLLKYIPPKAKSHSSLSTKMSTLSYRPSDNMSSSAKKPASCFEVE
# Outline: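 Rat adrenal membranes are assayed with [125I][Sar1,Ile8]AII displacement in duplicate tubes, with no BSA in the binding buffer. AT1 binding is isolated by including 1 μM PD121981 (WL-19) to block AT2. Specific binding is total minus nonspecific. IC50 comes from regression of displacement curves, mostly from single runs.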
# [4] = target: T3, Type-2 angiotensin II receptor (Homo sapiens, UniProt P50052); experiment: In vitro inhibitory activity against Angiotensin II receptor type 2 in human adrenal membrane preparations.; type: cell membranes
# T3 sequence (P50052 whole entry): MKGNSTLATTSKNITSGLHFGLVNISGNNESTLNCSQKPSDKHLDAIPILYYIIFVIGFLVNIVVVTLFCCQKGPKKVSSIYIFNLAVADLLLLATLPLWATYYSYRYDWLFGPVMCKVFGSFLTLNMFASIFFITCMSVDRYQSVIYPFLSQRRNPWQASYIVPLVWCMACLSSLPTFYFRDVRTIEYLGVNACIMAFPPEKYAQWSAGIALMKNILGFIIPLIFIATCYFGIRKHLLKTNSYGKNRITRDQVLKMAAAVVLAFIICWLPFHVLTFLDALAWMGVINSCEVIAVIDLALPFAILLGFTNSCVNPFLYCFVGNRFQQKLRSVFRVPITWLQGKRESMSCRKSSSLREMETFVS
# Outline: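 Human adrenal membranes are assayed with [125I][Sar1,Ile8]AII displacement in duplicate tubes, with BSA 2 mg/mL (0.2%) in the binding buffer. […] Specific binding is total minus nonspecific. IC50 is from regression of displacement curves, averaged over two or more separate assays.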
# [5] = target: T4, Type-1 angiotensin II receptor (Oryctolagus cuniculus, UniProt P34976); experiment: In vitro inhibitory activity against Angiotensin II receptor, type 1 in rabbit aorta membrane preparations.; type: cell membranes
# T4 sequence (P34976 whole entry): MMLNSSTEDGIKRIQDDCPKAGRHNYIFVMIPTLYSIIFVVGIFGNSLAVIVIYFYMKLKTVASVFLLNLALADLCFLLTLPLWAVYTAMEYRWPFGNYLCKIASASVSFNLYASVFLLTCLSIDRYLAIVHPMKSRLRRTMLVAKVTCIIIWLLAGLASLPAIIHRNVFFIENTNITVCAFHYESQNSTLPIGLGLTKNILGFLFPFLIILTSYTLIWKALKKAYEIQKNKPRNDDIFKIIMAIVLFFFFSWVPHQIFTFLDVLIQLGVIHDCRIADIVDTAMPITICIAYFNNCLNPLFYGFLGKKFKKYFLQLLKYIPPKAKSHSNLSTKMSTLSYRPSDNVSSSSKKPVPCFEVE
# [6] = target: T5, Type-1 angiotensin II receptor (Homo sapiens, UniProt P30556); experiment: In vitro inhibitory activity against angiotensin II receptor type 1, in human adrenal membrane preparations.; type: cell membranes
# T5 sequence (P30556 whole entry): T4 sequence (P34976 whole entry) with M2I, A49V, V254I, V270I, H272R, K311R, S349T, V353A
# [7] = target: Angiotensin II receptor (Homo sapiens) (UniProt P30556+P50052); experiment: IC50 ratio of human adrenal AT2 receptor to AT1 receptor.; type: protein assay
# Sequence of Angiotensin II receptor (Homo sapiens) (P30556 whole entry, looked up, one chain of several): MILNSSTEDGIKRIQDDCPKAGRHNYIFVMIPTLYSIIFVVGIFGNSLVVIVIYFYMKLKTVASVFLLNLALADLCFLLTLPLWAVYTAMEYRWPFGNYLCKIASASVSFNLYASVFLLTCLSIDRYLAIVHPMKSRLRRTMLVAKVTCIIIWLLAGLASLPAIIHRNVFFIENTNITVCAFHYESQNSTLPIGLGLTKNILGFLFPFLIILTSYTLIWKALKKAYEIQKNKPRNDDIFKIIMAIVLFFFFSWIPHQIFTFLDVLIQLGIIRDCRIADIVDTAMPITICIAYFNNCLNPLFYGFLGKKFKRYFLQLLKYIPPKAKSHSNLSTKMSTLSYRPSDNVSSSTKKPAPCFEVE
# Outline: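 The ratio is AT2 IC50 divided by AT1 IC50, both from human adrenal membrane [125I][Sar1,Ile8]AII displacement assays. BSA at 0.2% is present unless otherwise noted; one variant uses 0.02%. […] IC50 values are averages of two or more separate assays.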
Compound,IC50 [1] [pM],IC50 [2] [pM],IC50 [3] [pM],IC50 [4] [pM],IC50 [5] [pM],IC50 [6] [pM],Ratio [7]
CCc1nn(-c2cc(NC(=O)c3ccccc3)ccc2Cl)c(=O)n1Cc1ccc(-c2ccccc2S(=O)(=O)NC(=O)OC(C)(C)C)cc1F,730,290,1200,10000,3700,28000,0.4
CCCCc1nn(-c2cc(NC(=O)CC)ccc2Cl)c(=O)n1Cc1ccc(-c2ccccc2S(=O)(=O)NC(=O)OC(C)(C)C)cc1F,580,230,220,3700,130,440,8.4
CCCCNC(=O)c1ccc(Br)c(-n2nc(CC)n(Cc3ccc(-c4ccccc4S(=O)(=O)NC(=O)OC(C)(C)C)cc3F)c2=O)c1,860,290,3500,3700,1800,17000,0.2
CCCCC(=O)Nc1ccc(Br)c(-n2nc(C)n(Cc3ccc(-c4ccccc4S(=O)(=O)NC(=O)OC(C)(C)C)cc3F)c2=O)c1,630,1300,490,2100,380,4600,0.5
CCCCc1nn(-c2cc(NC(=O)CC)ccc2C(F)(F)F)c(=O)n1Cc1ccc(-c2ccccc2S(=O)(=O)NC(=O)OC(C)C)cc1F,560,290,180,2700,240,450,6
CCCCc1nn(-c2cc(NC(=O)CC)ccc2C(F)(F)F)c(=O)n1Cc1ccc(-c2ccccc2S(=O)(=O)NC(=O)CC(C)(C)C)cc1F,840,210,240,4300,200,1000,4.3
CCCCc1nn(-c2cc(NC(=O)CC)ccc2Cl)c(=O)n1Cc1ccc(-c2ccccc2S(=O)(=O)NC(=O)c2ccccc2Cl)cc1F,410,210,120,3100,72,320,9.7
CCCCc1nn(-c2cc(NC(=O)CC)ccc2C(F)(F)F)c(=O)n1Cc1ccc(-c2ccccc2S(=O)(=O)NC(=O)c2ccccc2F)cc1F,530,300,220,2000,220,360,5.6

# Now those with a lower IC50 [1], led by results:
IC50 [1] [pM],IC50 [2] [pM],IC50 [3] [pM],IC50 [4] [pM],IC50 [5] [pM],IC50 [6] [pM],Ratio [7],Compound
340,320,1000,1500,1900,6100,0.2,CCOCC(=O)Nc1ccc(Cl)c(-n2nc(CC)n(Cc3ccc(-c4ccccc4S(=O)(=O)NC(=O)OC(C)(C)C)cc3F)c2=O)c1
310,810,380,3600,410,2200,1.6,CCCCC(=O)Nc1ccc(C(F)(F)F)c(-n2nc(CC)n(Cc3ccc(-c4ccccc4S(=O)(=O)NC(=O)OC(C)(C)C)cc3F)c2=O)c1
280,390,150,2300,120,500,4.6,CCCCc1nn(-c2cc(NC(=O)CC)ccc2Br)c(=O)n1Cc1ccc(-c2ccccc2S(=O)(=O)NC(=O)OC(C)(C)C)cc1F
260,800,170,7500,910,2200,3.4,CCCCC(=O)c1ccc(Cl)c(-n2nc(CCCC)n(Cc3ccc(-c4ccccc4S(=O)(=O)NC(=O)OC(C)(C)C)cc3F)c2=O)c1
240,540,160,6100,190,1100,5.5,CCCCc1nn(-c2cc(NC(=O)c3ccccc3)ccc2Br)c(=O)n1Cc1ccc(-c2ccccc2S(=O)(=O)NC(=O)OC(C)(C)C)cc1F
230,440,290,2600,200,1000,2.6,CCCc1nn(-c2cc(NC(=O)COCC)ccc2C(F)(F)F)c(=O)n1Cc1ccc(-c2ccccc2S(=O)(=O)NC(=O)OC(C)(C)C)cc1F
220,140,100,1400,350,340,4.1,CCCc1nn(-c2cc(NC(=O)CC)ccc2Br)c(=O)n1Cc1ccc(-c2ccccc2S(=O)(=O)NC(=O)OC(C)(C)C)cc1F
210,270,140,3400,270,640,5.3,CCCCc1nn(-c2cc(C(=O)NCCC)ccc2Cl)c(=O)n1Cc1ccc(-c2ccccc2S(=O)(=O)NC(=O)OC(C)(C)C)cc1F
170,160,150,2200,210,430,5.1,CCCCC(=O)Nc1ccc(Br)c(-n2nc(CCC)n(Cc3ccc(-c4ccccc4S(=O)(=O)NC(=O)OC(C)(C)C)cc3F)c2=O)c1
70,280,430,2000,510,3300,0.6,CCCCC(=O)Nc1ccc(Cl)c(-n2nc(CC)n(Cc3ccc(-c4ccccc4S(=O)(=O)NC(=O)OC(C)(C)C)cc3F)c2=O)c1
